Source: PubChem
Sampled rows, rich in hits. Any-hit rate of the full collection: about 0.96%.
AGP1 TOR yeast: modulators of AGP1-GFP expression in yeast TOR pathway, primary screen, cell-based, multiplex flow cytometry, S. cerevisiae, MLPCN library. 3 h; GFP as percent of DMSO wells. GFP response vs DMSO, % at 10 µM. 320,000 tested, 0.02% active;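 active = GFP response relative to DMSO above a set limit, near screen average plus 3 SD, cut at about 150% in these data; inconclusive = fewer than 70 cells counted for the yeast strain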;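 also: median GFP channel fluorescence of the gated AGP1 strain per well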
T cell modulator: modulators of CD8 T cell-vesicle binding, primary screen, mouse 2C CD8+ T cells, flow cytometry. 330,000 tested, 0.068% active. 2C CD8+ T cell-vesicle binding; stronger effect = lower value. AID 2052, 2009. response (vesicle binding), % at 7 µM;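 active = response, share of CD8 T cells binding vesicles, and their 90th percentile fluorescence all below set limits, cut at about 80% in these data, passing the limit was not always enough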;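 also: values below 100% mean blocked vesicle binding to the CD8+ T cells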
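Assay system: 2C TCR transgenic mouse naive CD8+ T cells, MACS-purified | Read-out: CD8+ gate FL2 mean fluorescence as % of same-row positive control | Signal: High-throughput flow cytometry with anti-B7-1 and anti-CD8 staining | Timing: Binding step 1.5 h, 37 °C, antibody labelling 20 min, ice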
RPL19A-GFP yeast: RPL19A-GFP expression modulators in yeast, primary screen, cell-based, S. cerevisiae, multiplex flow cytometry, MLPCN | S. cerevisiae RPL19A-GFP strain, 3 h; stronger effect = lower value | 330,000 tested, 0.3% active | percent response vs DMSO, % at 10 µM;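 active = percent response vs DMSO below 50%; inconclusive = fewer than 70 events counted for the yeast strain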;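 also: median channel GFP fluorescence of the barcoded RPL19A-GFP strain; ratio of sample median GFP to plate DMSO average so 100% = DMSO; lower means less RPL19A-GFP as with rapamycin TOR inhibition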
MEP2-GFP yeast: modulators of MEP2-GFP levels in yeast, primary screen, S. cerevisiae, multiplex flow cytometry, MLPCN library; S. cerevisiae MEP2-GFP strain, 3 h; 100% = DMSO control level; GFP response vs DMSO, % at 10 µM; 330,000 tested, 0.51% active;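 active = GFP response versus DMSO above a set limit, roughly screen mean plus 3 SD, cut at about 180% in these data; inconclusive = fewer than 70 cells counted for a yeast strain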;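 also: median GFP fluorescence of the barcode-gated MEP2-GFP cells per well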
LAP4 TOR yeast: modulators of LAP4-GFP expression in yeast, primary screen, S. cerevisiae, multiplex flow cytometry, MLPCN library. 3 h; median GFP as percent of DMSO wells. GFP response vs DMSO, % at 10 µM. 320,000 tested, 0.34% active. AID 2023, 2009;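 active = GFP response vs DMSO above a set limit, about the screen mean plus 3 SD, cut at about 150% in these data; inconclusive = under 70 cell events counted for the yeast strain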
CIT2-GFP yeast: modulators of CIT2-GFP expression in yeast, primary screen, S. cerevisiae, GFP fusion, multiplex flow cytometry, MLPCN library; S. cerevisiae CIT2-GFP strain, 3 h; 100 means same as DMSO wells; GFP response vs DMSO, % at 10 µM; 320,000 tested, 0.065% active; AID 2029, 2009;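 active = GFP response relative to DMSO above a set limit, near the screen mean plus 3 SD, cut at about 150% in these data; inconclusive = Fewer than 70 cells measured for a yeast strain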;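 also: ratio of well median GFP fluorescence to mean of DMSO wells on the plate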
An asterisk follows results filed as active; ? = inconclusive; . = no result shown; [ ] = remark or other dose.

SMILES | AGP1 TOR yeast | T cell modulator | RPL19A-GFP yeast | MEP2-GFP yeast | LAP4 TOR yeast | CIT2-GFP yeast
CN(C)c1ccc(NC(=O)CSc2nc3ccccc3c(=O)n2CC2CCCO2)cc1 (configuration not stated) | ? | 274 | 54 | 214*[may fluoresce violet] | 78 | ?
Nc1nc(SCc2ccc(Cl)cc2Cl)n[nH]1 | 105 | 262 | 101 | 104 | 103 | 99
Cc1ccc2c(c1)/C(=C/c1ccccc1C)C(=O)N2 | 88 | 117 | 91 | 95 | 102 | 84
CCC(C(=O)NCc1ccco1)n1nc(C)c2c(C)n(-c3ccccc3)nc2c1=O (configuration not stated) | 105 | 290 | 101 | 111 | 109 | 102
COc1ccc(NC(=S)NCCCN2CCOCC2)cc1 | 82 | 876 | 93 | 89 | 104 | 82
Fc1ccccc1CNc1nc(-c2cccnc2)nc2ccccc12 | 99 | 278 | 99 | 105 | 100 | 96
O=[N+]([O-])c1ccc(Cl)c2cccnc12 | 93 | 296 | 94 | 99 | 87 | 94
CCOC(CCNC(=O)c1cn(CCOC)c(=O)c2c1c1ccccc1n2C)OCC | 103 | 208 | 98 | 91 | 95 | 95
Cc1ccc(Cl)cc1NC(=O)Cn1cc(C(F)(F)F)cc(Cl)c1=O | 93 | 299 | 99 | 95 | 90 | 95
O=C(CNC(=O)c1cccc(-n2cnnn2)c1)Nc1ccc(F)c(F)c1 | 95 | 280 | 94 | 99 | 97 | 91
CCOc1ccc(C2CC(c3ccccc3C)n3nc(N)nc3N2)cc1 (configuration not stated) | 114 | 53* | 106 | 105 | 106 | 107
O=[N+]([O-])c1ccc(N2N=C(c3ccccc3)CC2c2ccccc2O)cc1 (configuration not stated) | 24 | 170 | 68 | 299*[may fluoresce violet] | 98 | ?
Cc1ccccc1C(=O)OC1CCCN(C)C1 (configuration not stated) | 93 | 175 | 99 | 105 | 79 | 103
CCOc1ccc(NC(=O)CSc2nnc(C3CC3)n2C)cc1S(=O)(=O)N1CCCCC1 | 96 | 254 | 91 | 92 | 91 | 93
Cn1nc(-c2ccc(Cl)cc2)nc2c(=O)n(C)c(=O)nc1-2 | 105 | 683 | 52 | 111 | 203* | 62
CC1CCN(C(=O)COC(=O)CCCN2C(=O)c3cccc4cccc(c34)C2=O)CC1 | 100 | 0.0* | 109 | 102 | 98 | 103
CCNC(=O)C(C)Sc1ccc(Cl)cc1 (configuration not stated) | ? | 198 | 48*[may fluoresce violet] | 351*[may fluoresce violet] | 88 | ?
O=C(NNC(=O)C1CCCCC1)C(=O)NC1CCCCC1 | 107 | 278 | 106 | 177* | 155* | 126
COc1ccccc1NC(=O)C/C(C)=N/NC(=O)c1ccccn1 | 107 | 484 | 106 | 102 | 95 | 109
Cc1ccc2nc3c(cc(C(=O)NCC4CCCO4)c(=N)n3CC3CCCO3)c(=O)n2c1 (configuration not stated) | ? | 290 | 63 | 121 | ? | ?
CCN(c1ccc(OC)cc1)S(=O)(=O)c1csc(C(=O)N2CCCC2)c1 | 99 | 288 | 96 | 89 | 94 | 95
CC1CCc2c(sc(NC(=O)Cn3nc(C(F)(F)F)c4c3CCCCC4)c2C#N)C1 (configuration not stated) | 96 | 0.0* | 96 | 95 | 91 | 95
Cc1cc(C)cc(N(C(=O)c2csnn2)C(C(=O)NC2CCCC2)c2cccnc2)c1 (configuration not stated) | 17 | 250 | 57 | 184*[may fluoresce violet] | 92 | ?
COc1ccc(-n2nnnc2CNC(=O)C2CC(=O)N(c3ccc(Cl)cc3)C2)cc1 (configuration not stated) | 109 | 419 | 103 | 102 | 99 | 105
